Measurements of several laboratories.
Compare with care: the assays were run in different laboratories.
Target: Serine/threonine-protein kinase MARK2 (MARK2, Homo sapiens, UniProt Q7KZI7)

| SMILES | effect on | technique | tested at | remaining binding |
| --- | --- | --- | --- | --- |
| N[C@H]1CCN(c2nccc(-c3cnn4ncccc34)n2)C1 | binding |  | 1 µM | 100% |
| CS(=O)(=O)NCC[C@H](NC(=O)c1cncc2c1cnn2-c1ccc(F)cc1)c1ccnc(S(C)(=O)=O)c1 | cell-free assay | competition with immobilised ligand | 1 µM | 75% |
| Cc1cnc(Nc2ccc(C(=O)N3CCC(N4CCCC4)CC3)cc2)nc1-c1cc2ccccc2s1 | binding | competition with immobilised ligand | 1 µM | 68% |
| Nc1ncc2c(n1)-c1c([nH]c3ccc(C#CC4CC4)cc13)CCCC2 | binding | competition with immobilised ligand | 1 µM | 94% |
| O=C(Nc1c[nH]nc1C(=O)NC1CCNCC1)c1cc(F)cc(F)c1 | binding | competition with immobilised ligand | 1 µM | 100% |
| Cc1cnn2ncc(-c3ccnc(N(C)C)n3)c2c1 | binding |  | 1 µM | 100% |
| O=C(c1ccc(Nc2ncc(Cl)c(-c3ccc(Cl)s3)n2)cc1)N1CCC(N2CCCC2)CC1 | binding | competition with immobilised ligand | 1 µM | 69% |
| O=C(NCCCC1CCCCC1)c1ccc(CNC(=O)c2cnn(-c3ccccc3)c2C(F)(F)F)cc1 | cell-free assay | competition with immobilised ligand | 0.1 µM | 100% |
| COc1ccnn2ncc(-c3ccnc(N(C)C)n3)c12 | binding |  | 1 µM | 92% |
| CCc1ccccc1C(=O)Nc1n[nH]c2c(C)c(F)c(C3C(C#N)=C(C)N(C)C(C)=C3C#N)cc12 | cell-free assay | competition with immobilised ligand | 1 µM | 40% |
| C=CC(=O)N1CCC(C(=O)NCC(=O)N2CCN(c3nc(-c4cnc(N)nc4C(F)F)nc(N4CCOCC4)n3)CC2)CC1 | binding | competition with immobilised ligand | 1 µM | 90% |
| F[C@@H]1CCN(c2nccc(-c3cnn4ncccc34)n2)C1 | binding |  | 1 µM | 100% |
| CCN1CCN(Cc2ccc(C(=O)Nc3ccc(C)c(Oc4ccc5c(c4)CC(=O)N5)c3)cc2C(F)(F)F)CC1 | binding | competition with immobilised ligand | 1 µM | 100% |
| CN(C)c1nccc(-c2cnn3ncccc23)n1 | binding |  | 1 µM | 96% |
| COc1cnc(Nc2cccc(S(N)(=O)=O)c2)nc1N1CCN(c2ccccc2)CC1 | binding | competition with immobilised ligand | 1 µM | 88% |
| C[C@H]1CCN(c2nccc(-c3cnn4ncccc34)n2)C1 | binding |  | 1 µM | 100% |
| C[C@H](NC(=O)c1cnc2n1[C@](C)(Cc1ccc(C#N)cc1)C(=O)N2c1cc(Cl)c(F)c(Cl)c1)C(=O)NC1(c2ccccn2)CC1 | cell-free assay | competition with immobilised ligand | 1 µM | 100% |
| CN(C)c1ncc(F)c(-c2cnn3ncccc23)n1 | binding |  | 1 µM | 72% |
| C[C@H](c1ccc(F)cc1)N(Cc1cccc(C(=O)O)c1)C(=O)c1cnc2ccccc2c1 | cell-free assay | competition with immobilised ligand | 1 µM | 80% |
| FC(F)(F)Oc1cccc(-c2cnc3ccc(-c4ccncc4)nn23)c1 | cell-free assay | competition with immobilised ligand | 5 µM | 64% |
| O=C(O)[C@@H]1[C@@H](Cn2nnc3ccccc3c2=O)CC[C@H]1C(=O)c1ccc(OCCC2CCOCC2)cc1 | cell-free assay | competition with immobilised ligand | 1 µM | 100% |
| O=C(c1ccc(Nc2ncc(Cl)c(-c3cc4ccccc4s3)n2)cc1)N1CCC(N2CCCC2)CC1 | binding | competition with immobilised ligand | 1 µM | 80% |
